# In ChEMBL document CHEMBL1649451, “In vivo selection of reduced susceptibility to carbapenems in Acinetobacter baumannii related to ISAba1-mediated overexpression of the natural bla(OXA-66) oxacillinase gene” (2009):
# Key:
# Format in all cases: functional
# [1] = system: Acinetobacter baumannii; test: Antimicrobial activity against carbapenem-susceptible Acinetobacter baumannii isolate A1 by Etest method
# Procedure, shortened: (§1)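 Etest strips on Mueller-Hinton agar, incubated at 37°C; MIC read from strip for clinical A. baumannii isolates A1 and A2 (clonally related, genotyped by ApaI PFGE).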
# [2] = system: Acinetobacter baumannii; test: Antimicrobial activity against carbapenem-resistant Acinetobacter baumannii isolate A2 by Etest method; procedure, shortened: as §1
# [3] = system: Acinetobacter baumannii; test: Antimicrobial activity against bla OXA-66 gene-deficient Acinetobacter baumannii isolate A2 by Etest method; procedure, shortened: as §1
SMILES,MIC [1] [µg/mL],MIC [2] [µg/mL],MIC [3] [µg/mL]
CC(C)(O/N=C(\C(=O)N[C@@H]1C(=O)N2C(C(=O)[O-])=C(C[n+]3ccccc3)CS[C@H]12)c1csc(N)n1)C(=O)O [CEFTAZIDIME],128,128,128
CO[C@H]1/C=C/O[C@@]2(C)Oc3c(C)c(O)c4c(O)c(c(/C=N/N5CCN(C)CC5)c(O)c4c3C2=O)NC(=O)/C(C)=C\C=C\[C@H](C)[C@H](O)[C@@H](C)[C@@H](O)[C@@H](C)[C@H](OC(C)=O)[C@@H]1C [RIFAMPIN],8,8,128
C[C@@H](O)[C@H]1C(=O)N2C(C(=O)O)=C(S[C@@H]3CN[C@H](C(=O)N(C)C)C3)[C@H](C)[C@H]12 [MEROPENEM],3,6,0.5
C[C@@H](O)[C@H]1C(=O)N2C(C(=O)O)=C(SCCNC=N)C[C@H]12 [IMIPENEM ANHYDROUS],2,4,0.5
